# Calls of active or inactive are those of the source. The rule behind the calls is not given here.
# What was measured:
# Leishmania braziliensis [1] = test: Leishmanicidal activity against Leishmania braziliensis MHOM/BR/01/BA788 after 48 hrs; format: functional, organism-based; conditions: MHOM/BR/01/BA788, 48 h
# In short: (§1)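 Log-phase promastigotes at 10⁵ per well in medium with 10% heat-inactivated FCS, 2 mM L-glutamine, gentamicin and 2% human urine were grown with compound at 26 °C for 48 h. Parasites were counted by automatic cell counter, with inhibition expressed as % of DMSO-treated control. Triplicates, with experiments repeated at least twice.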
# Leishmania braziliensis [2] = test: Leishmanicidal activity against Leishmania braziliensis MHOM/BR/01/BA788 after 48 hrs relative to control; format: functional; set-up: concentration or dose not given beside the values; in short: as §1
# Leishmania amazonensis [3] = test: Leishmanicidal activity against Leishmania amazonensis MHOM/BR/87/BA125 after 48 hrs; format: functional, organism-based; conditions: MHOM/BR/87/BA125, 48 h; in short: as §1
# Leishmania amazonensis [4] = test: Leishmanicidal activity against Leishmania amazonensis MHOM/BR/87/BA125 after 48 hrs relative to control; format: functional; set-up: concentration or dose not given beside the values; in short: as §1
# [5] = Cytotoxicity against mouse J774 cells after 48 hrs by MTT assay; format: cell-based; conditions: read-out: LC50
# In short: (§2)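 J774 murine macrophages in DMEM with 2 mM L-glutamine, 10 mM HEPES, 10% FCS and gentamicin were seeded at 1.5 × 10⁵ cells/well and attached for 24 h at 37 °C. Cells were exposed to 1, 10 or 100 µM for 48 h, then given MTT for 1 h at 37 °C in the dark. Formazan was dissolved in DMSO and read at 540 nm. Triplicates with growth controls.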
# Leishmania amazonensis [6] = test: Antiamastigote activity against Leishmania amazonensis MHOM/BR/87/BA125 infected in BALB/c mouse peritoneal macrophages assessed as inhibition of infection index after 48 hrs by Giemsa staining; format: functional, organism-based
# In short: (§3)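 Thioglycollate-elicited BALB/c peritoneal macrophages, 4 × 10⁵ per well on coverslips in DMEM with 10% FBS, adhered overnight and were infected with L. amazonensis promastigotes at 37 °C for 4 h. Free parasites were removed, then compounds were added (1, 10, 100 µM; DMSO ≤0.01%) for 48 h at 37 °C, 5% CO2. Infection index = % infected × mean amastigotes per macrophage.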
# Leishmania amazonensis [7] = test: Antiamastigote activity against Leishmania amazonensis MHOM/BR/87/BA125 infected in BALB/c mouse peritoneal macrophages assessed as inhibition of infection index at 100 uM after 48 hrs by Giemsa staining; format: functional; conditions: MHOM/BR/87/BA125, 48 h; in short: as §3
# Leishmania amazonensis [8] = test: Antiamastigote activity against Leishmania amazonensis MHOM/BR/87/BA125 infected in BALB/c mouse peritoneal macrophages assessed as decrease of number of intracellular parasites per macrophage at 1 to 100 uM after 48 hrs by Giemsa staining; format: functional, organism-based; in short: as §3
# Leishmania amazonensis [9] = test: Antiamastigote activity against Leishmania amazonensis MHOM/BR/87/BA125 infected in BALB/c mouse peritoneal macrophages assessed as decrease of percentage of infected macrophages at 1 to 100 uM after 48 hrs by Giemsa staining; format: functional, organism-based; in short: as §3
# Leishmania amazonensis [10] = test: Antiamastigote activity against Leishmania amazonensis MHOM/BR/87/BA125 infected in BALB/c mouse peritoneal macrophages assessed as decrease of percentage of infected macrophages at 10 to 100 uM after 48 hrs by Giemsa staining; format: functional, organism-based; in short: as §3
# Leishmania amazonensis [11] = test: Antiamastigote activity against Leishmania amazonensis MHOM/BR/87/BA125 infected in BALB/c mouse peritoneal macrophages assessed as decrease of percentage of infected macrophages at 1 uM after 48 hrs by Giemsa staining; format: functional, organism-based; in short: as §3
# Leishmania amazonensis [12] = test: Antiamastigote activity against Leishmania amazonensis MHOM/BR/87/BA125 infected in BALB/c mouse peritoneal macrophages assessed as decrease of percentage of infected macrophages at 100 uM after 48 hrs by Giemsa staining; format: functional; conditions: MHOM/BR/87/BA125, 48 h; in short: as §3
# Leishmania amazonensis [13] = test: Antiamastigote activity against Leishmania amazonensis MHOM/BR/87/BA125 infected in BALB/c assessed as decrease of lesion size in ear at 30 mg/kg, po qd for 28 days measured up to 30 days; format: functional
# In short: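 Female BALB/c mice, 6-8 weeks old, inoculated in right ear dermis with 10⁵ stationary-phase L. amazonensis promastigotes in sterile saline. From the second week post-infection, groups of 5 were dosed orally once daily for 28 days at 30 mg/kg/day in water; vehicle control received water orally. Lesion size was taken as infected minus contralateral ear thickness, measured twice weekly by digital caliper.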
# Leishmania amazonensis [14] = test: Antiamastigote activity against Leishmania amazonensis MHOM/BR/87/BA125 infected in BALB/c assessed as decrease of parasite load in ear at 30 mg/kg, po qd for 28 days measured up to 30 days; format: functional, organism-based
# In short: (§4)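 BALB/c mice (n = 5 per group) infected in the ear dermis with 10⁵ L. amazonensis promastigotes, then dosed orally with 30 mg/kg/day in water for 28 days. After treatment, infected ears and draining lymph nodes were excised, homogenized and serially diluted in Schneider medium with 10% FCS for a limiting dilution assay. Groups were compared to control by one-way ANOVA with Dunnett's test.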
# Leishmania amazonensis [15] = test: Antiamastigote activity against Leishmania amazonensis MHOM/BR/87/BA125 infected in BALB/c assessed as decrease of parasite load in draining lymph nodes at 30 mg/kg, po qd for 28 days measured up to 30 days; format: functional, organism-based; in short: as §4
# J774 = test: Cytotoxicity against mouse J774 cells at 100 uM after 48 hrs by MTT assay; format: cell-based; conditions: j774, 48 h; in short: as §2
Compound,IC50 (Leishmania braziliensis [1]),Efficacy (Leishmania braziliensis [2]),IC50 (Leishmania amazonensis [3]),Efficacy (Leishmania amazonensis [4]),CC50 at 48 h [5],inhibition (Leishmania amazonensis [6]),inhibition at 100 µM (Leishmania amazonensis [7]),Activity (Leishmania amazonensis [8]),Activity (Leishmania amazonensis [9]),Activity (Leishmania amazonensis [10]),Activity (Leishmania amazonensis [11]),inhibition at 100 µM (Leishmania amazonensis [12]),Activity (Leishmania amazonensis [13]),Activity (Leishmania amazonensis [14]),Activity (Leishmania amazonensis [15]),Activity (J774)
CC(C)OP(=O)(N/N=C/c1ccncc1)OC(C)C,> 100 µM,inactive,> 100 µM,inactive,> 100 µM,–,–,–,–,–,–,–,–,–,–,–
CCCCOP(=O)(N/N=C/c1cccnc1)OCCCC,5.4 µM,87.9%,53.3 µM,85.6%,> 100 µM,–,–,–,–,–,–,–,–,–,–,–
CCCCOP(=O)(N/N=C/c1ccccn1)OCCCC (mixture of isomers),0.06 µM,76.3%,6.2 µM,69.5%,> 100 µM,–,–,–,–,–,–,–,–,–,–,–
CC(C)COP(=O)(N/N=C/c1ccncc1)OCC(C)C,0.06 µM,84.2%,> 100 µM,inactive,> 100 µM,–,–,–,–,–,–,–,–,–,–,–
CCC(C)OP(=O)(N/N=C/c1cncc(Br)c1)OC(C)CC (stereo not given),3.6 µM,92.2%,26.3 µM,93.8%,> 100 µM,Dose-dependent effect,99.9%,Active,Active,Active,inactive,99.3%,0.0527 mm,inactive,Active,–
CC(C)COP(=O)(N/N=C/c1cccnc1)OCC(C)C,40.7 µM,81.6%,83.3 µM,52.8%,> 100 µM,–,–,–,–,–,–,–,–,–,–,–
CCC(C)OP(=O)(N/N=C/c1cccnc1Br)OC(C)CC (stereo not given),5.2 µM,80.1%,< 0.001 µM,95.3%,> 100 µM,Dose-dependent effect,97.9%,Active,Active,Active,inactive,82.2%,0.0804 mm,Active,Active,–
CC(C)OP(=O)(N/N=C/c1cccnc1)OC(C)C,0.4 µM,75.9%,> 100 µM,inactive,> 100 µM,–,–,–,–,–,–,–,–,–,–,–
CCOP(=O)(N/N=C/c1ccncc1)OCC,> 100 µM,inactive,> 100 µM,inactive,> 100 µM,–,–,–,–,–,–,–,–,–,–,–
N=C(N)c1ccc(OCCCCCOc2ccc(C(=N)N)cc2)cc1 [PENTAMIDINE],0.06 µM,95.7%,1.8 µM,93.8%,> 100 µM,–,–,–,–,–,–,–,–,–,–,28.8%
CC(C)COP(=O)(N/N=C/c1ccccn1)OCC(C)C,> 100 µM,inactive,98.3 µM,40.7%,> 100 µM,–,–,–,–,–,–,–,–,–,–,–
CCC(C)OP(=O)(N/N=C/c1c(Cl)cncc1Cl)OC(C)CC (stereo not given),0.03 µM,74.1%,26 µM,92.4%,> 100 µM,–,–,–,–,–,–,–,–,–,–,20.5%
CC(C)OP(=O)(N/N=C/c1ccccn1)OC(C)C,0.7 µM,56.3%,> 100 µM,inactive,> 100 µM,–,–,–,–,–,–,–,–,–,–,–
CCOP(=O)(N/N=C/c1cccnc1)OCC,> 100 µM,inactive,> 100 µM,inactive,> 100 µM,–,–,–,–,–,–,–,–,–,–,–
CCCCOP(=O)(N/N=C/c1ccncc1)OCCCC,5.1 µM,77.2%,99.3 µM,45.5%,> 100 µM,–,–,–,–,–,–,–,–,–,–,–
CCOP(=O)(N/N=C/c1ccccn1)OCC (mixture of isomers),7.5 µM,62.1%,> 100 µM,inactive,> 100 µM,–,–,–,–,–,–,–,–,–,–,–
CCCCCCCCCCCCCCCCOP(=O)([O-])OCC[N+](C)(C)C [MILTEFOSINE],0.7 µM,84.5%,3.4 µM,96.3%,> 100 µM,–,100%,–,–,–,–,–,–,Active,Active,–
